Bioassay records as filed in PubChem BioAssay.
hiPSC survival = hiPSC single-cell survival enhancement. ATPlite luminescence; 100% = ROCK inhibitor wells, 0% = DMSO. survival enhancement, % at 20 µM. 0.044% of 360,000 active. AID 602274; in the data active means survival enhancement above about 18%;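 further: cells exposed to compounds for 16 hours before the ATP read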
SKN-1 inh = blocks SKN-1 activity in C. elegans; C. elegans VP596 Pgst-4::GFP/RFP ratio, acrylamide-induced, 24 h; inhibition, % at 21.8 µM; 0.49% of 360,000 active; AID 624304;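 active means interference check ratio from 0.5 to 1.5 plus GFP to RFP signal ratio inhibition reaching or exceeding a fixed threshold, cut at about 30% in these data, passing the limit was not always enough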
NRP1-CendR mod = modulators of CendR peptide binding to human neuropilin-1. FAM-RPARPAR peptide binding to NRP-1, fluorescence polarization. inhibition, % at 25 µM. 0.85% of 360,000 active. AID 602438;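 active means inhibition or corrected inhibition above about 18%, plus a signal ratio from 0.5 to 1.5, limit read from the data, passing the limit was not always enough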
Target sequence (O14786 whole entry, looked up): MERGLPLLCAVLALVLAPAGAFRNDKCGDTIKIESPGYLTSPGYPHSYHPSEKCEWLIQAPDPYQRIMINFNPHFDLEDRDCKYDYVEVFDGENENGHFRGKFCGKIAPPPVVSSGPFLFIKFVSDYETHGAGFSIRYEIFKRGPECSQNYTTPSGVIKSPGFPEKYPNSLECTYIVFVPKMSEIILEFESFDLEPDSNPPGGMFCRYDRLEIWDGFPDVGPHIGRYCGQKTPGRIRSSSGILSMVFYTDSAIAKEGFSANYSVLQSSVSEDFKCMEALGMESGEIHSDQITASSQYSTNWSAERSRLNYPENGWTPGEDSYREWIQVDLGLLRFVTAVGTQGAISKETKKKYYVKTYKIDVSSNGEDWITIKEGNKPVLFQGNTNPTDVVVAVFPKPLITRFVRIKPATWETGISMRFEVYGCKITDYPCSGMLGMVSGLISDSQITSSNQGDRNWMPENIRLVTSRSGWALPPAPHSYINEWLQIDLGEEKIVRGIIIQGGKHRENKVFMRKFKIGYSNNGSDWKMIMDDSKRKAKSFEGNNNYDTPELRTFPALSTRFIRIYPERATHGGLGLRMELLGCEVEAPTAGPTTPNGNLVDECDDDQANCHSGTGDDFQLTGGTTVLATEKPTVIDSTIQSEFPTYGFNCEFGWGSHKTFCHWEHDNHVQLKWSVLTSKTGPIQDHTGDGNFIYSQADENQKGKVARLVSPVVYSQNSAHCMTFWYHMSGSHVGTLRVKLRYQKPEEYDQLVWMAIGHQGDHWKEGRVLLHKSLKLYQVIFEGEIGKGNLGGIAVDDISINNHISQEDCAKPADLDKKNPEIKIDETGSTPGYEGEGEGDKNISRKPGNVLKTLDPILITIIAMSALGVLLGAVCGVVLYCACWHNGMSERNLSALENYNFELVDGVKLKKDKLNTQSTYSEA
MT1-MMP act inh = blocks activation of human MT1-MMP | 0.061% of 360,000 active | GFP/RFP ratio change, % at 20 µM | HT1080 RFP-PRO-GFP cells, GFP/RFP ratio fluorescence, overnight; percent of plate control window, DMSO zero | P50281;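 active means GFP/RFP ratio change of at least 30% with cell ATP level not reduced by more than half and red fluorescence within 50% of control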
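Test system: HT1080 RFP-PRO-GFP cells; Benchmarks: DMSO and RFP-L50D-GFP cell wells; Timing: cells overnight before dosing, compound overnight, 37 °C, 5% CO2; Compound: one 20 µM compound dose with 1% DMSO; Read-out: GFP/RFP fluorescence ratio.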
* hit, by the source's call; nt = not tested or not shown. Rows were chosen to be rich in hits. Some 1.4% of all compounds tested hit in one or more screens of this group.

SMILES | hiPSC survival | SKN-1 inh | NRP1-CendR mod | MT1-MMP act inh
CCc1nnc(NS(=O)(=O)c2ccc(N/C=C\C(=O)c3ccc4ccccc4c3)cc2)s1 | -2 | 17 | -55 | 7
O=C(CCCCCCN1C(=O)c2ccccc2C1=O)NC1CCCCC1 | 1 | 4 | 4 | 3
COc1ccc(-c2c(-c3ccccc3OC)oc3ccccc23)cn1 | 0 | -2 | 27* | -3
COC(=O)c1sc(N2C(=O)c3oc4ccccc4c(=O)c3C2c2cccc(O)c2)nc1C (stereo not drawn) | 0 | -6 | -4 | -6
COc1cccc(CN(C)C(=O)C2CC(=O)N(c3ccc4c(c3)OCCO4)C2)c1 (stereo not drawn) | 1 | -5 | 0 | 3
CCn1c(=O)c(C(=O)NNS(=O)(=O)c2ccc(Cl)cc2)c(O)c2ccccc21 | -2 | -3 | -8 | 4
CC(=O)C1=C(C)N(Cc2ccccc2)C(=O)N[C@H]1CCc1ccccc1 | -3 | 9 | 8 | 2
COc1cc(OC)cc(C(=O)NNC(=O)CCc2nc3ccccc3c(=O)[nH]2)c1 | -2 | 4 | -1 | 0
C[N+](C)(CC#Cc1ccccc1)CC(=O)c1ccccc1 | -1 | -6 | 42* | -2
COC(=O)c1c(C)c2c(C)cc3ccccn3c-2c1C(=O)OC | 8 | 3 | 35* | -27
Cc1ccc(NC(=O)c2cc(=O)[nH]c3ccc(S(=O)(=O)N4CCOCC4)cc23)cc1 | 0 | 4 | 5 | 1
COC(=O)C1=C(C)N(C)C(=S)N(C)C1c1ccc(OC)cc1 (stereo not drawn) | -1 | -13 | 5 | -2
Cc1csc(=O)n1CCC(=O)OCC(=O)c1c(N)n(C)c(=O)n(C)c1=O | 0 | -6 | -5 | 2
Cc1ccc(C(=O)CCC(=O)Nc2cccc(C(F)(F)F)c2)cc1C | 3 | -9 | 1 | 3
CC(C)NC(=O)N(C)C[C@H]1Oc2ccc(NC(=O)Nc3ccccc3)cc2C(=O)N([C@H](C)CO)C[C@@H]1C | 0 | 16 | 34* | 5
CCOC(=O)c1cc(-c2ccccc2)nn1CCC#N | 0 | 7 | 4 | -1
COc1ccc(CN2CCCCCC2)cc1 | -1 | 0 | 2 | 0
CC(C)n1c(NCCO)nc2ccccc21 | 0 | 4 | 26* | 3
S=C(Nc1ccccn1)c1ccccn1 | -1 | 39* | -11 | 5
CC1CCCN(C(=O)c2ccc(S(=O)(=O)Nc3ccccc3Cl)cc2)C1 (stereo not drawn) | 0 | -7 | 1 | -2
NNC(=O)[C@@H]1C[C@@H]1c1ccccc1 | -1 | 1 | 8 | -1
CC(=O)Nc1ccc(Oc2cc(C#N)c(C#N)cc2N2CCOCC2)cc1 | 0 | -21 | 41* | 3
Cc1ccc(N2C(=S)NC3c4cc(Cl)ccc4OC2(C)C3C(=O)N(C)C)cc1 (stereo not drawn) | 0 | -11 | 7 | -2
Cc1nnc(NC(=O)c2ccccc2C(=O)O)s1 | 0 | -24 | 35* | 7
CCn1c(SCC(=O)N2CCN(c3ccc(F)cc3)CC2)nc2ccccc2c1=O | 0 | 4 | 29* | 3
SMILES | hiPSC survival | SKN-1 inh | NRP1-CendR mod | MT1-MMP act inh
O=C(NCc1ccco1)c1sc2cc(F)ccc2c1Cl | -2 | 37* | -11 | -4
C/C(=N\Nc1ccccc1C)c1cccnc1 | -1 | 0 | 5 | -1
O=C(/C=C\Nc1ccc(Br)cc1)c1cccnc1 | -3 | 86* | 6 | 2
CCOc1ccc2[nH]cc(C(=O)NCc3ccc(F)cc3)c(=O)c2c1 | 0 | 13 | 39* | 5
COc1ccc(OC)c(NC(=O)CCNC(=O)Cn2ccc3ccccc3c2=O)c1 | 0 | 7 | 8 | 4
Brc1ccc(-c2nc(-c3ccncc3)no2)o1 | -2 | 49* | 3 | nt
COc1cc2c(cc1OC)C(=O)CCS2 | 1 | -20 | 31* | -4
CC(Sc1nc2ccccc2s1)C(=O)NCc1ccc2c(c1)OCO2 (stereo not drawn) | -2 | 5 | 2 | 2
CN(C)CCCNc1cc(C(C)(C)C)nc2c(-c3ccc(Cl)cc3)cnn12 | -1 | 41* | 5 | -7
c1ccc(-c2ccc3ccccc3n2)cc1 | 1 | 24 | -36 | 1
Cn1c(SCCS(=O)(=O)c2ccc(Cl)cc2)nnc1-c1ccccc1 | -1 | 11 | 32* | -4
CN1CCC(=NNC(=O)c2ccco2)CC1 | -1 | 11 | 36* | -3
O=C(CCN1C(=O)/C(=C/c2ccccc2Cl)SC1=S)NC1=NCCS1 | -1 | 5 | -7 | 2
Cc1cc(C(=O)N[C@@H](c2ccccc2)[C@]2(C)C[C@H]2[C@@H](C)C(=O)Nc2ccc3ccccc3c2)no1 | -2 | 5 | 22* | -5
CC1CCN(C(=O)c2nc[nH]c2C(=O)N2CCC(C)CC2)CC1 | 1 | 18 | 36* | 0
Cc1nn(C(=O)CCC(=O)NCc2cccc(F)c2)c2ccccc12 | 0 | 34* | -6 | -6
CC(C)CN(C(=O)COC(=O)CNC(=O)c1ccccc1F)c1c(N)n(Cc2ccccc2)c(=O)[nH]c1=O | -1 | 14 | 0 | -3
CC(C)(C)OC(=O)C[C@H]1C/C=C\C[C@H](CC(=O)N(CCO)Cc2ccccc2)C(=O)N[C@@H](Cc2ccccc2)COC1=O | 2 | 2 | 30* | 0
CN(C)S(=O)(=O)c1cccc(NC(=O)c2cc(-c3cccs3)nn2-c2cccc(Cl)c2)c1 | -1 | 1 | -8 | 5
Cc1c(C(=O)N(Cc2ccccc2)C2CCS(=O)(=O)C2)oc2ccccc12 (stereo not drawn) | 2 | -1 | -9 | -2
CN1/C(=C\C(=O)CSc2nnc(NCc3ccccc3)s2)C(C)(C)c2ccccc21 | 0 | 45* | -25 | 7
Cc1ccc(-c2nn[nH]n2)cc1Cl | 0 | 8 | -5 | -3
O=C(NCc1cccs1)c1ccc(S(=O)(=O)N2CCOCC2)cc1 | 1 | 2 | 21* | 2
O=C1C(Cl)=C(Nc2ccccc2)C(=O)c2ccccc21 | 0 | 7 | 18 | -24
COc1cc(O)cc2cc3c(c(O)c12)C(=O)CC(C)(O)O3 (stereo not drawn) | 2 | -13 | 38* | -21
COc1cccc(N2[C@@H](CC(C)=O)c3ccccc3S2(=O)=O)c1 | 0 | -7 | 22* | 4
CN(C)c1ccc(C(=O)OCC(=O)Nc2ccc(S(N)(=O)=O)cc2)cc1 | 2 | 18 | 39* | -8
CCOC1=C2[C@H](c3ccc(C)cc3)N(S(=O)(=O)c3ccc(C)cc3)C[C@H]2n2c(=O)n(-c3ccccc3)c(=O)n2C1 | 41* | -3 | 12 | 1
CCN(C[C@H]1N[C@@](Cc2ccccc2)(C(=O)OC)[C@H]2C(=O)N(Cc3ccccc3)C(=O)[C@@H]12)C(=O)COC | 0 | 49 | 7 | 0
Cn1cc(Cl)c(-c2n[nH]c(=S)n2-c2ccc(F)cc2)n1 | 0 | -5 | 7 | 3
